Data from ChEMBL document CHEMBL1156261, “Evaluation of substituted N,N'-diarylsulfonamides as activators of the tumor cell specific M2 isoform of pyruvate kinase” (J Med Chem, 2010).
The source made the active and inactive calls. How the calls were made is not given here.

How the values were obtained:
[1] = target: Pyruvate kinase PKLR (Homo sapiens) (UniProt P30613); experiment: Activation of PKR assessed as pyruvate formation by fluorescent pyruvate kinase-lactate dehydrogenase coupled assay relative to control; design: concentration or dose not given beside the values
Chain of Pyruvate kinase PKLR (Homo sapiens) (P30613 whole entry, looked up): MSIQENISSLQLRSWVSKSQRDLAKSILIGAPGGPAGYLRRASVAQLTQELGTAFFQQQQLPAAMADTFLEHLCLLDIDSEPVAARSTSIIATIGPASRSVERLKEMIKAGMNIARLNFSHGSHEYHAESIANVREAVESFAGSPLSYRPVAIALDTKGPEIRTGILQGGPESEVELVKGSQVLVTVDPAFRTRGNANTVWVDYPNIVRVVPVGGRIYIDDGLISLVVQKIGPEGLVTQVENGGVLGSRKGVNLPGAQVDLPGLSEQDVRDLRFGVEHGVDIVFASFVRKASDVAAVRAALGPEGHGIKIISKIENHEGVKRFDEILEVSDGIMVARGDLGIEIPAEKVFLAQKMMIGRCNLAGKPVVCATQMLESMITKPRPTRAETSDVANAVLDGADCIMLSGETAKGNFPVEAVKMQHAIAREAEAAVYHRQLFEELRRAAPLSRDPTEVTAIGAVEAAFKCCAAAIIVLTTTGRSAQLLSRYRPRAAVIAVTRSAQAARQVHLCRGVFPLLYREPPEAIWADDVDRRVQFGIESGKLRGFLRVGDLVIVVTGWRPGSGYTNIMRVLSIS

[2] = target: Pyruvate kinase PKLR (Homo sapiens) (UniProt P30613); experiment: Activation of PKR assessed as ATP product formation by luminescent pyruvate kinase-luciferase coupled assay relative to control; design: concentration or dose not given beside the values
Outline: (§1)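 Luciferase-coupled ATP production assay run as for PKM2: imidazole pH 7.2 buffer with KCl, MgCl2, Tween 20 and BSA, 0.1 mM ADP, 0.5 mM PEP, 1 h at r.t., Kinase-Glo luminescence. Enzyme final concentrations were PKM1 1 nM, PKL 0.1 nM, PKR 0.1 nM. % activation normalized to DMSO (neutral) and no-enzyme controls.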

[3] = target: Pyruvate kinase PKLR (Homo sapiens) (UniProt P30613); experiment: Activation of PKL assessed as pyruvate formation by fluorescent pyruvate kinase-lactate dehydrogenase coupled assay relative to control; design: concentration or dose not given beside the values
[4] = target: Pyruvate kinase PKLR (Homo sapiens) (UniProt P30613); experiment: Activation of PKL assessed as ATP product formation by luminescent pyruvate kinase-luciferase coupled assay relative to control; design: concentration or dose not given beside the values; outline: as §1
Pyruvate kinase PKM [5] = target: T1, Pyruvate kinase PKM (Homo sapiens, UniProt P14618); experiment: Activation of PKM2 assessed as ATP product formation at 57 uM by luminescent pyruvate kinase-luciferase coupled assay relative to fructose-1,6-bis-phosphate
T1 sequence (P14618 2-531 limits assumed): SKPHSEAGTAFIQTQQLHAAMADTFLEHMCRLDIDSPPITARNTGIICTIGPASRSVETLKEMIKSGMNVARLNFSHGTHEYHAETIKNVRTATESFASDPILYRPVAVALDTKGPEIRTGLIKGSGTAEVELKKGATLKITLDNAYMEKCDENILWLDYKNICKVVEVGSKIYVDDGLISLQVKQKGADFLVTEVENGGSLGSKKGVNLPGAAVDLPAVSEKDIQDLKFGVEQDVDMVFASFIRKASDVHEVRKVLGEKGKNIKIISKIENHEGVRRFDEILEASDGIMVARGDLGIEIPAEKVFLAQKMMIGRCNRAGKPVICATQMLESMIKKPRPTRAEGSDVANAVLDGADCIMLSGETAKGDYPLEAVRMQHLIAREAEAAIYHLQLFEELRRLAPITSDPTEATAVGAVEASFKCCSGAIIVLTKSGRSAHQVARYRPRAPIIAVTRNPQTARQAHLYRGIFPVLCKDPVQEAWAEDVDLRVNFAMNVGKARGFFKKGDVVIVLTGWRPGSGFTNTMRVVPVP
Outline: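 Recombinant human PKM2 (0.1 nM final) in 50 mM imidazole pH 7.2, 50 mM KCl, 7 mM MgCl2, 0.01% Tween 20, 0.05% BSA; 0.1 mM ADP, 0.5 mM PEP; 1 h at r.t., then Kinase-Glo luciferase read of ATP formed. Activation % = (c−n)/(n−i)×100 against DMSO and no-enzyme controls; 100% ≈ 2-fold over basal signal. Max response taken at 57 μM; three separate experiments.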

Pyruvate kinase PKM [6] = target: T1, Pyruvate kinase PKM; experiment: Activation of PKM1 assessed as pyruvate formation by fluorescent pyruvate kinase-lactate dehydrogenase coupled assay
Pyruvate kinase PKM [7] = target: T1, Pyruvate kinase PKM; experiment: Activation of PKM1 assessed as ATP product formation by luminescent pyruvate kinase-luciferase coupled assay; outline: as §1

Row | Structure (SMILES) | Activity [1] [%] | Activity [2] [%] | Activity [3] [%] | Activity [4] [%] | Activity (Pyruvate kinase PKM [5]) [%] | Activity (Pyruvate kinase PKM [6]) | Activity (Pyruvate kinase PKM [7])
1 | O=S(=O)(c1ccc2c(c1)OCCO2)C1CCN(S(=O)(=O)c2c(F)cccc2F)CC1 | < 30 | < 30 | < 30 | < 30 | 110 | inactive | inactive
2 | COc1cccc(S(=O)(=O)N2CCN(S(=O)(=O)c3ccc4c(c3)OCCO4)CC2)c1 | < 30 | < 30 | < 30 | < 30 | 90 | inactive | inactive
3 | O=S(=O)(c1cccc(C(F)(F)F)c1)N1CCN(S(=O)(=O)c2ccc3c(c2)OCCO3)CC1 | < 30 | < 30 | < 30 | < 30 | 39.3 | inactive | inactive
4 | O=S(=O)(c1ccc2ccccc2c1)N1CCN(S(=O)(=O)c2c(F)cccc2F)CC1 | < 30 | < 30 | < 30 | < 30 | 138 | inactive | inactive
5 | O=S(=O)(c1ccc2c(c1)OCCCO2)N1CCN(S(=O)(=O)c2c(F)cccc2F)CC1 | < 30 | < 30 | < 30 | < 30 | 100 | inactive | inactive
6 | O=C1CN(S(=O)(=O)c2c(F)cccc2F)CCN1S(=O)(=O)c1ccc2c(c1)OCCO2 | < 30 | < 30 | < 30 | < 30 | 105 | inactive | inactive
7 | O=S(=O)(NCCCCNS(=O)(=O)c1c(F)cccc1F)c1ccc2c(c1)OCCO2 | < 30 | < 30 | < 30 | < 30 | 113 | inactive | inactive
8 | O=S(=O)(NCCCCCCNS(=O)(=O)c1c(F)cccc1F)c1ccc2c(c1)OCCO2 | < 30 | < 30 | < 30 | < 30 | 110 | inactive | inactive
9 | O=S(=O)(c1ccc2c(c1)OCO2)N1CCN(S(=O)(=O)c2c(F)cccc2F)CC1 | < 30 | < 30 | < 30 | < 30 | 61 | inactive | inactive
10 | O=C1CN(S(=O)(=O)c2ccc3c(c2)OCCO3)CCN1S(=O)(=O)c1c(F)cccc1F | < 30 | < 30 | < 30 | < 30 | 96.9 | inactive | inactive
11 | COc1cc(F)c(S(=O)(=O)N2CCN(S(=O)(=O)c3ccc4c(c3)OCCO4)CC2)c(F)c1 | < 30 | < 30 | < 30 | < 30 | 91.8 | inactive | inactive
12 | O=S(=O)(c1ccc2c(c1)OCCO2)N1CCN(S(=O)(=O)c2cc(F)c(F)cc2F)CC1 | < 30 | < 30 | < 30 | < 30 | 105 | inactive | inactive
13 | N#Cc1ccc(S(=O)(=O)N2CCN(S(=O)(=O)c3ccc4c(c3)OCCO4)CC2)cc1 | < 30 | < 30 | < 30 | < 30 | 44.1 | inactive | inactive
14 | CC1(C)CCc2cc(S(=O)(=O)N3CCN(S(=O)(=O)c4c(F)cccc4F)CC3)ccc2O1 | < 30 | < 30 | < 30 | < 30 | 119 | inactive | inactive
15 | O=S(=O)(NCCCCCNS(=O)(=O)c1c(F)cccc1F)c1ccc2c(c1)OCCO2 | < 30 | < 30 | < 30 | < 30 | 114 | inactive | inactive
16 | O=S(=O)(c1ccc(Cl)cc1)N1CCN(S(=O)(=O)c2ccc3c(c2)OCCO3)CC1 | < 30 | < 30 | < 30 | < 30 |  | inactive | inactive

Row | Structure (SMILES) | Activity [1] [%] | Activity [2] [%] | Activity [3] [%] | Activity [4] [%] | Activity (Pyruvate kinase PKM [5]) [%] | Activity (Pyruvate kinase PKM [6]) | Activity (Pyruvate kinase PKM [7])
17 | C[C@@H]1CN(S(=O)(=O)c2c(F)cccc2F)CCN1S(=O)(=O)c1ccc2c(c1)OCCO2 | < 30 | < 30 | < 30 | < 30 | 98.8 | inactive | inactive
18 | O=S(=O)(c1ccc2c(c1)OCCO2)N1CCN(S(=O)(=O)c2c(F)ccc(O)c2F)CC1 | < 30 | < 30 | < 30 | < 30 | 95.3 | inactive | inactive
19 | Cn1ccc2cc(S(=O)(=O)N3CCN(S(=O)(=O)c4c(F)cccc4F)CC3)ccc21 | < 30 | < 30 | < 30 | < 30 | 91.1 | inactive | inactive
20 | O=S(=O)(c1ccccc1)N1CCN(S(=O)(=O)c2ccc3c(c2)OCCO3)CC1 | < 30 | < 30 | < 30 | < 30 | 108 | inactive | inactive
21 | O=S(=O)(c1c(F)cccc1F)N1CCN(S(=O)(=O)c2c(F)cccc2F)CC1 | < 30 | < 30 | < 30 | < 30 | 74.3 | inactive | inactive
22 | O=S(=O)(N[C@H]1CC[C@H](NS(=O)(=O)c2c(F)cccc2F)CC1)c1ccc2c(c1)OCCO2 | < 30 | < 30 | < 30 | < 30 | 90.8 | inactive | inactive
23 | O=S(=O)(c1ccc2c(c1)OCCO2)N1CCN(S(=O)(=O)c2ccccn2)CC1 | < 30 | < 30 | < 30 | < 30 | 103 | inactive | inactive
24 | O=S(=O)(c1ccc(F)cc1)N1CCN(S(=O)(=O)c2ccc3c(c2)OCCO3)CC1 | < 30 | < 30 | < 30 | < 30 |  | inactive | inactive
25 | O=S(=O)(c1ccc2c(c1)OCCO2)N1CCN(S(=O)(=O)c2ccc(F)cc2F)CC1 | < 30 | < 30 | < 30 | < 30 | 113 | inactive | inactive
26 | O=S(=O)(c1cccc(F)c1)N1CCN(S(=O)(=O)c2ccc3c(c2)OCCO3)CC1 | < 30 | < 30 | < 30 | < 30 | 107 | inactive | inactive
27 | COc1ccc(S(=O)(=O)N2CCN(S(=O)(=O)c3ccc(OC)cc3)CC2)cc1 | < 30 | < 30 | < 30 | < 30 | 87.6 | inactive | inactive
28 | O=S(=O)(NCCCNS(=O)(=O)c1c(F)cccc1F)c1ccc2c(c1)OCCO2 | < 30 | < 30 | < 30 | < 30 | 106 | inactive | inactive
29 | O=S(=O)(c1c(F)cccc1F)C1CCN(S(=O)(=O)c2ccc3c(c2)OCCO3)CC1 | < 30 | < 30 | < 30 | < 30 | 104 | inactive | inactive
30 | COc1ccc(S(=O)(=O)N2CCN(S(=O)(=O)c3c(F)cccc3F)CC2)cc1 | < 30 | < 30 | < 30 | < 30 | 102 | inactive | inactive
31 | O=S(=O)(c1ccc2c(c1)OCCO2)N1CCN(S(=O)(=O)c2ccccc2F)CC1 | < 30 | < 30 | < 30 | < 30 | 114 | inactive | inactive
32 | C[C@H]1CN(S(=O)(=O)c2c(F)cccc2F)CCN1S(=O)(=O)c1ccc2c(c1)OCCO2 | < 30 | < 30 | < 30 | < 30 | 109 | inactive | inactive
